High-throughput results: PubChem BioAssay, several laboratories
Most compounds without a hit are left out; they make up all but 2.6% or so of the library.
NPY-Y2 antag – NPY-Y2 receptor antagonists, primary screen, cell-based; Neuropeptide Y receptor type 2 (Homo sapiens), P49146; NPY-Y2 expressing cells, antagonist mode; inhibition, % at 2.7 µM; hit rate 0.99% among 140,000; AID 793, 2007
Target sequence (P49146 whole entry, looked up): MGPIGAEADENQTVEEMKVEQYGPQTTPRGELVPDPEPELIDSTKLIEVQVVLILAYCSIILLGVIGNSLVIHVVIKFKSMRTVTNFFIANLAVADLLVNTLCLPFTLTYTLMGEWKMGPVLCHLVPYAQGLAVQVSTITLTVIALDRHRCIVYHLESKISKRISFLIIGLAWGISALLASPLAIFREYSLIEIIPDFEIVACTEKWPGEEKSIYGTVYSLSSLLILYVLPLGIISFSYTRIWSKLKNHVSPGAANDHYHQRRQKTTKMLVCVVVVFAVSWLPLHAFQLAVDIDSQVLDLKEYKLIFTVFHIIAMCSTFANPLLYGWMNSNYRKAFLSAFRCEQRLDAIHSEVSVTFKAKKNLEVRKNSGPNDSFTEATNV
NPY1 pot ag – NPY-Y1 receptor potentiators or agonists, primary screen, cell-based. Neuropeptide Y receptor type 1 (Homo sapiens), P25929. NPY-Y1 expressing cells, potentiator/agonist activation. activation, % at 3.6 µM. hit rate 0.37% among 220,000; in the data active = activation above about 33%, passing the limit was not always enough;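 note: cells stimulated with NPY at EC10 then isoproterenol at EC100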
Target sequence (P25929 whole entry, looked up): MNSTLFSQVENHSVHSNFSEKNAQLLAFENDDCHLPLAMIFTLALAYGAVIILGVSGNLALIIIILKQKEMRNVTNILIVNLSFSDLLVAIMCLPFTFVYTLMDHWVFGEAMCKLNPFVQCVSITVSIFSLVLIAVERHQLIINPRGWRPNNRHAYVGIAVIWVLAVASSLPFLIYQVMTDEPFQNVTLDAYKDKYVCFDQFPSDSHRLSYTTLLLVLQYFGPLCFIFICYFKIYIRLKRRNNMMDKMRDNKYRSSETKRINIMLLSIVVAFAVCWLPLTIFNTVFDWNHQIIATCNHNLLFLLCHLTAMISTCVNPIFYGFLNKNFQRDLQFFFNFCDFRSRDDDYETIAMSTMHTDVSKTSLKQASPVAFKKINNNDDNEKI
NPY2 pot ag – NPY-Y2 potentiators or agonists, primary screen, cell-based; Neuropeptide Y receptor type 2 (Homo sapiens), P49146; activation, % at 3.6 µM; hit rate 0.45% among 220,000; cells expressing NPY-Y2, potentiator/agonist read-out; in the data active = activation above about 27%;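 note: cells stimulated with NPY near EC25 plus isoproterenol at EC100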
b-catenin transl – modulators of beta-catenin nuclear translocation, primary screen, imaging, HeLa cells, immunofluorescence, high-content | nuclear translocation activity, % at 5 µM | hit rate 0.3% among 190,000 | AID 1665, 2009;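 active = nuclear translocation activity above 50% at 5 µM, with a well cell count of 50 or more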;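 note: per-cell ratio of nuclear to cytoplasmic median beta-catenin stain intensity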
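Test system: human HeLa cells, native beta-catenin. Compound dosing: 5 µM primary single dose, 0.1% DMSO, 0.02–20 µM confirmation series. Incubation: compound exposure 24 h at 37°C. Detection: beta-catenin immunostaining with DAPI counterstain, 20x imaging, 6 fields/well. Read-out basis: Nuclear/cytoplasmic beta-catenin signal ratio, % activation.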
NPY Y1 blocker – NPY-Y1 receptor antagonists, primary screen, cell-based | hit rate 1% among 200,000 | inhibition, % at 3.6 µM | HEK293-CNG Y1 cells, membrane potential fluorescence; NPY at EC95, then isoproterenol | AID 1040, 2008;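 active = inhibition above the campaign mean inhibition of all tested compounds plus 3 SD, cut at about 20% in these data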
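Assay system: HEK293 Y1/CNG channel cell line; Doses: single compound dose of 3.6 µM, 0.4% DMSO; Timing: dye 3 h, compound 60 min room temperature, stimulation 45 min; Technique: Membrane-potential fluorescent dye readout; Measure: % inhibition of NPY effect.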
MT stabilize HCS – microtubule stabilizers in HeLa cells, primary screen, imaging, high-content imaging. HeLa tubulin immunostaining HCS, 24 h; share of cells brighter than vehicle mean+2SD. % tubulin-high responders, % at 10 µM. hit rate 0.83% among 200,000. AID 2205, 2009;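 active = plate Z-score above 3 for both tubulin-high and condensed-nucleus cell shares, with cell loss under 80%, at 10 µM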;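 note: anti alpha tubulin signal scored within the nucleus-defined area of each cell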
NPY-Y1 ant conf – NPY-Y1 receptor antagonists, retest of hits, confirmation, HEK293-CNG cells, membrane potential fluorescence, triplicate. shares compounds with NPY Y1 blocker. inhibition, % at 3.6 µM. cAMP; NPY challenge against isoproterenol-raised cAMP. hit rate 21% among 1,200; in the data active = inhibition above about 20%
NPY2 antag ctr – NPY-Y2 receptor antagonists, selectivity check, confirmation, counter-screen for NPY-Y1 antagonist project, HEK293-CNG cells, membrane potential fluorescence, triplicate. shares compounds with NPY Y1 blocker. antagonism; cells given NPY, then isoproterenol. inhibition, % at 3.6 µM. hit rate 28% among 1,200
Hits are given with their value; 0 = inactive; - = no result given. Cut-off read from the data, not from the text of the source, unless noted: active = inhibition above about 17%; inactive = the rest.

SMILES | NPY-Y2 antag | NPY1 pot ag | NPY2 pot ag | b-catenin transl | NPY Y1 blocker | MT stabilize HCS | NPY-Y1 ant conf | NPY2 antag ctr
CC(C)(C)C(=O)OCc1cn(-c2ccc(Cl)cc2)nn1 | 0 | 0 | 0 | 0 | 0 | 0 | - | -
O=C(NC1CCCC1)C(c1ccncc1)N(Cc1ccccc1)C(=O)Cc1cccs1 (centres undefined) | 0 | 0 | 0 | 0 | 21 | 0 | 0 | 0
CCOC(=O)C1=C(N)n2c(s/c(=C\c3ccco3)c2=O)=C(C(=O)OC(C)C)C1c1ccco1 (centres undefined) | 0 | 0 | 0 | 0 | 0 | 0 | - | -
COc1cccc(NC(=O)c2ccccc2-c2nc(-c3ccccc3)no2)c1 | 0 | 0 | 0 | 0 | 26 | 0 | 0 | 0
CCSc1nc2ccccc2n1C(=O)/C=C\c1ccc(OC)c(OC)c1 | 0 | 0 | 0 | 0 | 0 | 0 | - | -
O=C(CCCN1C(=O)c2cccc3cccc(c23)C1=O)N1CCc2ccccc2C1 | 0 | 0 | 0 | 0 | 23 | 0 | 0 | 0
CCN(CC)c1ccc2c(c1)OC(N)=C(C#N)C2c1cccnc1 (centres undefined) | 0 | 0 | 0 | 65 | 27 | 20 | 0 | 0
C#CCOCCOCCOCCNc1nc(N2CCN(C(=O)[C@H]([C@@H](C)CC)n3cc([C@@H](N)CC(C)C)nn3)CC2)nc(N2CCN(C(=O)[C@H]([C@@H](C)CC)n3cc([C@@H](N)CC(C)C)nn3)CC2)n1 | - | 0 | 0 | 0 | 0 | 0 | - | -
Cc1ccc(NC(=O)OCc2cn(-c3ccc(Cl)cc3)nn2)cc1 | 0 | 0 | 0 | 0 | 29.3 | 0 | 0 | 18.2
CCCCC(=O)Nc1ccccc1N1CCN(c2ccccc2)CC1 | - | 0 | 0 | 0 | 24 | 0 | 0 | 30
COc1ccc(OC)c(NC(=O)Cc2coc3cc(C)cc(C)c23)c1 | 0 | 0 | 0 | - | 0 | 0 | - | -
CC(C)(C)c1ccc(COn2ccnc2)cc1 | - | 0 | 0 | 0 | 0 | 0 | - | -
COC(=O)c1cc(-c2ccc(Br)cc2)on1 | 0 | 0 | 0 | - | 23.4 | 0 | 0 | 17.4
O=C(Nc1cccc(Cl)c1)OCc1cnc(Cl)s1 | 0 | 0 | 0 | 0 | 0 | 0 | - | -
COc1ccc(S(=O)(=O)NCc2ccco2)cc1-c1nnc2c3ccccc3c(C)nn12 | 0 | 0 | 0 | 0 | 0 | 0 | - | -
Cc1nnc(SCC(=O)NC(C)(C)C)n1NCc1c(F)cccc1Cl | - | 0 | 0 | 0 | 0 | 0 | - | -
O=C(Cn1c(C(=O)N2CCc3ccccc3C2)cc2sccc21)c1ccccc1 | 0 | 0 | 0 | 0 | 0 | 0 | - | -
CCC(C)(C(=O)NC1CCCCC1)N(Cc1cccs1)C(=O)c1ccccn1 (centres undefined) | - | 0 | 0 | 0 | 22 | 0 | 0 | 0
O=C(Nc1ccc(Cl)cc1)C1C2CCC3C(CCC21)C3(Cl)Cl (centres undefined) | 0 | 0 | 0 | 0 | 0 | 0 | - | -
CCCN(CCC)S(=O)(=O)c1ccc(N2CCCC2=O)c([N+](=O)[O-])c1 | 0 | 0 | 0 | 0 | 0 | 0 | - | -
COc1ccc(Oc2nc(SC)nc3ccsc23)cc1 | 0 | 0 | 0 | - | 0 | 0 | - | -
CCCCOC(=O)C[N+](C)(C)CCOC1CC2CCC1(C)C2(C)C (centres undefined) | 0 | 0 | 0 | 0 | 28 | 0 | 0 | 0
Cn1ccc(C(=O)Oc2ccc(C(=O)Nc3ccc(F)cc3F)cc2)n1 | - | 0 | 0 | 0 | 0 | 0 | - | -
COc1ccc(C)cc1NC(=O)CSc1nnc(COc2ccccc2)n1Cc1ccco1 | 0 | 0 | 0 | 0 | 21 | 0 | 0 | 0
c1ccc(CN2CCN(c3nc(-c4ccccc4)nc(-n4ccnc4)n3)CC2)cc1 | 0 | 0 | 0 | 0 | 40.4 | 0 | 24.2 | 22.7
SMILES | NPY-Y2 antag | NPY1 pot ag | NPY2 pot ag | b-catenin transl | NPY Y1 blocker | MT stabilize HCS | NPY-Y1 ant conf | NPY2 antag ctr
COc1ccccc1N1CCN(C2CCN(S(=O)(=O)c3ccc(NC(C)=O)cc3)CC2)CC1 | - | 0 | 0 | 0 | 0 | 0 | - | -
Cc1ccc2nc(NC(=O)Cc3cccs3)sc2c1 | 0 | 0 | 0 | - | 0 | 0 | - | -
CN(C(=S)NC1=CCS(=O)(=O)C1)C1CCCCC1 | 0 | 0 | 0 | 0 | 0 | 0 | - | -
O=C(O)CCC(=O)Nc1ccccc1N1CCOCC1 | 0 | 0 | 0 | 0 | 0 | 0 | - | -
COc1cccc(NC(=O)c2ccccc2-c2nc(-c3ccc(F)cc3)no2)c1 | 0 | 0 | 0 | - | 22 | 0 | 0 | 0
NN1C(=O)NC(c2ccccc2)(c2ccccc2)C1=O | - | 0 | 0 | 0 | 0 | 0 | - | -
CCOc1ccc2oc(C(=O)OCC(=O)NC3CC3)c(C)c2c1 | - | 0 | 0 | 0 | 0 | 0 | - | -
Cc1ccc(C2C3=C(CC(C)(C)CC3=O)NC3=C2C(=O)c2ccccc23)cc1 (centres undefined) | 0 | 0 | 0 | 0 | 21.9 | 0 | 0 | 17.6
CCCN(CCC)CCNC(=O)C1CCN(Cc2nc(-c3ccc(Cl)cc3)oc2C)CC1 | 0 | 0 | 0 | 0 | 24 | 0 | 0 | 28
COc1cc(-c2nnc(COc3ccc4ccccc4c3)o2)cc(OC)c1OC | 0 | 0 | 0 | 0 | 23 | 0 | 0 | 0
COc1ccc(-c2n(Cc3ccccc3)c3ccccc3[n+]2Cc2ccccc2)cc1 | - | 0 | 0 | 0 | 62 | 11 | 0 | 22
O=C(/C=C/c1cccc([N+](=O)[O-])c1)NCCSCc1ccc(Cl)cc1 | 0 | 0 | 0 | 0 | 0 | 0 | - | -
C=CCOC(=O)/C(=C\c1ccc(OC)cc1)NC(=O)c1ccco1 | 0 | 0 | 0 | 0 | 88.6 | 0 | 0 | 0
COCCOC(=O)c1[nH]c2c(c1C)C(=O)CC(c1cc(OC)ccc1OC)C2 (centres undefined) | 0 | 0 | 0 | 0 | 0 | 0 | - | -
Cc1[nH]c(=O)[nH]c(=O)c1CSCC(=O)OCC(=O)Nc1ccccn1 | - | 0 | 0 | 0 | - | - | - | -
Cc1cc(-c2ccccc2)n2nc(N)nc2n1 | - | 0 | 0 | 0 | - | - | - | -
Cc1cc(/C=C(\C#N)C(=O)Nc2ccccc2)c(C)n1-c1ccc(C(=O)O)cc1 | - | 0 | 0 | 0 | - | - | - | -
FC(F)(F)COc1nc(OCC(F)(F)F)nc(N2CCN(c3ccccc3)CC2)n1 | 0 | 0 | 0 | 0 | 28 | 0 | 0 | 0
O=C(CSc1nncs1)NCc1ccc(F)cc1 | - | 0 | 0 | 0 | 0 | 0 | - | -
O=C(NCc1ccc2c(c1)OCO2)c1ccc(S(=O)(=O)N2CCOCC2)cc1 | - | 0 | 0 | 0 | 0 | 0 | - | -
COc1ccc(C(=O)c2coc3ccc(O)c(CN4CCCC4)c23)cc1 | 0 | 0 | 0 | - | 21 | 0 | 0 | 21
O=C(Nc1nnc(C2=COCCO2)o1)c1ccc(Cc2ccccc2)cc1 | - | 0 | 0 | 0 | 22.5 | 0 | 0 | 0
CCCCN(CCCC)c1cc(C)nc(-c2ccccc2O)n1 | 0 | 0 | 0 | 0 | 21.7 | 0 | 0 | 0
O=C(NCc1cccnc1)C(=O)NCC1OCCN1S(=O)(=O)c1ccc(Cl)cc1 (centres undefined) | 0 | 0 | 0 | 0 | 0 | 0 | - | -
